NR2E3 ag-1 – agonists of human NR2E3 nuclear receptor. actives 0.35% (n = 360,000). Q9Y5X4. CHO-S Gal4-NCOR/VP16-NR2E3 two-hybrid, luciferase. inhibition of corepressor binding, % at 3.98 µM;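 active means inhibition above the mean of all tested compounds plus 3 SD, cut at about 70% in these data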;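 further: higher means lower luciferase signal from less NR2E3 corepressor binding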
PG9 Ab binder – small molecules binding HIV-1 gp120 antibody PG9; inhibition, % at 6.7 µM; TR-FRET gp120-PG9 antibody binding; actives 0.43% (n = 360,000); AID 624416; in the data active means inhibition above about 8.5%
NR2E3 ag-2 – activates human photoreceptor nuclear receptor NR2E3; AID 2300; actives 0.12% (n = 320,000); GST-NR2E3/biotin-RetCOR TR-FRET, 1536-well; inhibition of corepressor binding, % at 4.78 µM;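 active means percent inhibition above the cutoff of mean plus 3 SD of all tested compounds, set per screening campaign, cut at about 20% in these data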
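Material: NR2E3–RetCOR corepressor complex / Incubation: Compound–protein incubation for 5 h at 4 °C / Dosing: compound at 4.8 µM, single dose / Detection: time-resolved FRET / Benchmarks: high control biotin, low control 0.6% DMSO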
Neddylation inh – inhibitors of human cullin neddylation. TR-FRET cullin neddylation, biochemical. P61081+Q13564. AID 651699. calls only at 25 µM. actives 0.58% (n = 360,000); in the data active means inhibition above about 36%
Target sequence (P61081 whole entry, looked up): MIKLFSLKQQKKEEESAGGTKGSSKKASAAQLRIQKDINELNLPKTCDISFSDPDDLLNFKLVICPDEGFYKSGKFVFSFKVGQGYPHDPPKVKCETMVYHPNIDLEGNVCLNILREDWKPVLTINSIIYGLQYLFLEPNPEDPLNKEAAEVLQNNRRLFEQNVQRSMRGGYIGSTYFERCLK
Target sequence (Q13564 whole entry, looked up): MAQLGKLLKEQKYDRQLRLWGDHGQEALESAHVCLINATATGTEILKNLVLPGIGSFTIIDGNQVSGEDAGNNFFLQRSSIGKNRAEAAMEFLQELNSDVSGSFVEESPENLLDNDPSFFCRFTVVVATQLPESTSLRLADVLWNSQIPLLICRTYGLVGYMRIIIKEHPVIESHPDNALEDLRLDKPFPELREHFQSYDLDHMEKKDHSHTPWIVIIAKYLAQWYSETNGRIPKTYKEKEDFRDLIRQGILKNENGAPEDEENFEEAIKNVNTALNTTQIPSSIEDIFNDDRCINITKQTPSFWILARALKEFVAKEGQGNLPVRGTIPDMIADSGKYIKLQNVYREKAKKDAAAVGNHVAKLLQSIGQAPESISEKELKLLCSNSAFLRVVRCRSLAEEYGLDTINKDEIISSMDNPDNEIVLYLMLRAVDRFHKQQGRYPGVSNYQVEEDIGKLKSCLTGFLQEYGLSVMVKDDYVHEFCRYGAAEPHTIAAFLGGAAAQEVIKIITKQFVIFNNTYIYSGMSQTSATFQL
Rev-erbA mod – Rev-erb alpha (human) modulation; Rev-erbα–FITC-DNA binding, fluorescence polarization, 90 min; activity, % at 10 µM; actives 0.79% (n = 370,000); AID 1259318;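 active means activity above about 14%, limit read from the data; passing the limit was not always enough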
PG9 binder conf – PG9 antibody binding, confirmed; shares compounds with PG9 Ab binder; TR-FRET PG9 antibody binding, biochemical; inhibition, % at 6.7 µM; actives 90% (n = 1,500); in the data active means inhibition above about 9%
PGV04 Ab binding – binds control antibody PGV04 in PG9 binder counter-screen | shares compounds with PG9 Ab binder | TR-FRET PGV04 antibody-gp120 binding, biochemical | inhibition, % at 6.7 µM | actives 95% (n = 1,500); in the data active means inhibition above about 9.5%
PG9 bind DR – PG9 antibody binding, dose response; AID 651848; shares compounds with PG9 Ab binder; IC50, µM; TR-FRET PG9 antibody-gp120 binding inhibition; 95 tested, under 10 active; in the data active means IC50 below about 10 µM
PGV04 binding DR – binds control antibody PGV04 in PG9 counter-screen; actives 20% (n = 95); IC50, µM; AID 651937; shares compounds with PG9 Ab binder; TR-FRET binding to control antibody PGV04
PG126 DR counter – binds control antibody PG126 in PG9 counter-screen; shares compounds with PG9 Ab binder; TR-FRET binding to antibody PG126, counterscreen; IC50, µM; actives 20% (n = 95); AID 651939
Each line names hits and unclear results; the compound was inactive in the other large screens (follow-up assays come after a bar, where shown). Compounds with a hit are over-represented: about 2% of the library has one in this group of screens. Unless noted, no stated cut-off is given here; in the data, active means IC50 below about 9 µM; inactive means the rest.

COc1cc(/C=C/C(=O)OCC(=O)Nc2ccccc2Cl)cc(OC)c1OC	PG9 Ab binder 23 (not shown: Neddylation inh) | PG9 binder conf 27 | PGV04 Ab binding 41
O=C(O)CSc1cnc2ccccc2n1	none
COc1cc(Br)c(C[N+]2(CCOCCC3CCC4CC3C4(C)C)CCOCC2)cc1OC (centres undefined)	none (no result: NR2E3 ag-1, PG9 Ab binder, NR2E3 ag-2, Neddylation inh)
COc1ccc(C(=O)Nc2ccc(S(=O)(=O)N3CCCC3)cc2)c(OC)c1	PG9 Ab binder 11 | PG9 binder conf 13 | PGV04 Ab binding 17
CC(=O)c1ccc(N2CCN(C(=S)Nc3cc(C)ccc3C)CC2)cc1	PG9 Ab binder 12 | PG9 binder conf 8.8 | PGV04 Ab binding 15
Cc1cc(C)n2c(NC3CCCCC3)c(-c3ccccn3)nc2n1	none (no result: NR2E3 ag-2)
CC(=O)c1cccc(NC(=O)C2(C)Cc3c(-c4ccccc4)ccnc3O2)c1 (centres undefined)	none (no result: NR2E3 ag-2)
Cc1cc(C)cc(C(O)c2ncc(-c3cccc(F)c3)[nH]2)c1 (centres undefined)	none (no result: NR2E3 ag-2)
CCc1ccc(-c2nc3ccc(Br)cc3c(C(=O)O)c2C)s1	PG9 Ab binder 27 (no result: NR2E3 ag-2) | PG9 binder conf 33 | PGV04 Ab binding 59
Cc1ccccc1NC(=O)Nc1nc2ccc(S(C)(=O)=O)cc2s1	PG9 Ab binder 11 | PG9 binder conf 12 | PGV04 Ab binding 28
COc1ccc(NC(=O)CSc2nncc3ccccc23)cc1	none
COc1cccc2cc(C(=O)C3=C(O)C(=O)N(CCN(C)C)C3c3ccc(F)cc3)oc12 (centres undefined)	PG9 Ab binder 21 | PG9 binder conf 31 | PGV04 Ab binding 41
O=c1[nH]c(SCCOc2cccc3ccccc23)nc2ccccc12	none
CCOc1ccc(C2C(C(=O)c3ccc(C)o3)=C(O)C(=O)N2Cc2cccnc2)cc1 (centres undefined)	PG9 Ab binder 23 | PG9 binder conf 35 | PGV04 Ab binding 41
CC(C)C[C@H](NC1(C(=O)NC2CCCCC2)CCCCC1)C(=O)NCCc1c[nH]c2ccccc12	none (no result: NR2E3 ag-1, PG9 Ab binder, NR2E3 ag-2, Neddylation inh)
O=S1(=O)CC(N2CCCCC2)CN1CCc1ccccc1 (centres undefined)	none (no result: NR2E3 ag-2)
Nc1c2c(nc3ccccc13)CSCC2	none
COc1ccc(CNC(=O)c2cc3cc(OC)ccc3oc2=O)cc1	none
Cc1oc(-c2ccc(Cl)cc2)nc1CS(=O)CC(=O)NCc1ccco1 (centres undefined)	none
N#Cc1ccc(Cn2ccc3ccc(-c4ccc5ccn(C(=O)C6CCC6)c5c4)cc32)cc1	none (no result: NR2E3 ag-1, PG9 Ab binder, NR2E3 ag-2, Neddylation inh)
O=c1[nH]c(SCc2nc3ccccc3n2Cc2ccccc2)nc2ccccc12	PG9 Ab binder 13 | PG9 binder conf 24 | PGV04 Ab binding 30
CC(OC(=O)/C(C#N)=C/c1ccc(N(C)C)cc1)C(=O)NCc1ccco1 (centres undefined)	PG9 Ab binder 10 | PG9 binder conf 17 | PGV04 Ab binding 24
CCOCCCn1c(SCC(=O)Nc2ccc(OC)cc2)nc2ccccc2c1=O	PG9 Ab binder 48 | PG9 binder conf 48 | PGV04 Ab binding 55
CCOC(=O)c1sc(=S)[nH]c1C	PG9 Ab binder 19 (no result: NR2E3 ag-2) | PG9 binder conf 11 | PGV04 Ab binding inactive | PG9 bind DR inactive | PGV04 binding DR inactive | PG126 DR counter inactive
O=C(CC(=O)Nc1ccccn1)Nc1ccccn1	none
Cc1ccc(Cn2cc(CN(C)S(=O)(=O)c3ccccc3Br)nn2)cc1	none (no result: NR2E3 ag-1, PG9 Ab binder, NR2E3 ag-2, Neddylation inh)
O=C(Nc1ccsc1C(=O)NC1CCCCC1)c1ccccc1	PG9 Ab binder 28 | PG9 binder conf 25 | PGV04 Ab binding 31
COc1cc(C2C(C(=O)c3ccc(C)o3)=C(O)C(=O)N2CCN2CCOCC2)ccc1OCCC(C)C (centres undefined)	PG9 Ab binder 12 (no result: NR2E3 ag-2) | PG9 binder conf 19 | PGV04 Ab binding 22
Cc1nc(SCc2nc3c(C)cccc3[nH]2)c2oc3ccccc3c2n1	none (no result: NR2E3 ag-2)
COCCCNc1cc(C)nc2ccccc12	none
Cc1ccccc1NC(=O)C1CCN(c2cc(-c3ccccc3)nc3ncnn23)CC1	PG9 Ab binder 8.8 | PG9 binder conf 17 | PGV04 Ab binding 27
COc1cc(CN(C2CCCCC2C)S(=O)(=O)c2ccc(S(=O)(=O)NC3CC3)cc2)cc(OC)c1OC (centres undefined)	PG9 Ab binder 11 | PG9 binder conf inactive | PGV04 Ab binding inactive | PG9 bind DR inactive | PGV04 binding DR inactive | PG126 DR counter inactive
COc1ccc(-c2cn3c(C)c(C(=O)Nc4cc(NC(C)=O)ccc4OC)sc3n2)cc1	PG9 Ab binder 12 (not shown: Neddylation inh) | PG9 binder conf 9.8 | PGV04 Ab binding 31
S=c1nc[nH]c2c1[nH]c1ccccc12	PG9 Ab binder 79 | PG9 binder conf 48 | PGV04 Ab binding 29 | PG9 bind DR inactive | PGV04 binding DR inactive | PG126 DR counter inactive
CC(C)(C)OC(=O)N1CCC(C(=O)Nc2ccc(C(=O)N3CCCCC3)cc2)CC1	none (no result: NR2E3 ag-2)
N#Cc1c(SCC(=O)O)nc(-c2ccccc2)c2c1CCCC2	PG9 Ab binder 13 | PG9 binder conf 19 | PGV04 Ab binding 24
CC(/C=N/NC(=O)c1ccccc1F)=C\c1ccccc1	none
Cc1ccc2nc(N3CCN(C=O)CC3)nc(-c3ccccc3)c2c1	none (not shown: Neddylation inh)
O=C(CSc1ccc2nnc(-c3cccc(F)c3)n2n1)N1CCCc2ccccc21	PG9 Ab binder 9.1 | PG9 binder conf 18 | PGV04 Ab binding 39
Cc1sc(NC(=S)Nc2ccc(F)cc2)c(C(N)=O)c1C	none
COc1ccc(OC[C@@H](O)CN2CCC(C(O)(c3ccccc3)c3ccccc3)CC2)cc1	none (no result: NR2E3 ag-1, PG9 Ab binder, NR2E3 ag-2, Neddylation inh)
Cc1sc(NC(=S)NC(=O)C2CCCCC2)c(C(N)=O)c1C	PG9 Ab binder 32 | PG9 binder conf 24 | PGV04 Ab binding 31
COC(=O)c1sc(NC(=O)CSc2nc3cccnc3n2C)nc1C	PG9 Ab binder 22 | PG9 binder conf 33 | PGV04 Ab binding 45
NS(=O)(=O)c1ccc(CCNC(=O)CSc2ccc(Cl)cc2Cl)cc1	none
CCCC(=O)NC(c1cccs1)c1cc([N+](=O)[O-])c2cccnc2c1O (centres undefined)	none
C=CCNC(=S)Nc1sc2c(c1C(=O)OCC)CC(C(C)C)OC2 (centres undefined)	none
CCc1ccc(C=NN2CCN(Cc3ccc(C)cc3C)CC2)cc1	none (no result: NR2E3 ag-1, PG9 Ab binder, NR2E3 ag-2, Neddylation inh)
CCOc1ncccc1C(=O)OCC(=O)Nc1ccc(Cl)cn1	none (no result: NR2E3 ag-2)
COc1ccccc1C(=O)NNC(=O)c1cccc(Br)c1	none
CC(=O)c1ccc(NC(=O)c2ccc(-n3cnnn3)cc2)cc1	PG9 Ab binder 17 (no result: NR2E3 ag-2) | PG9 binder conf 33 | PGV04 Ab binding 46
